Assay results taken from the RNAGym collection of RNA variant scans (doi:10.1038/s41586-018-0170-7).

B1: tRNA (parent)
chain: GUUCCGUUGGCGUAAUGGUAACGCGUCUCCCUCCUAAGGAGAAGACUGCGGGUUCGAGUCCCGUACGGAACG

Variants of: B1
Assay: yeast fitness, log relative to wild type (ln ratio); higher = fitter; tRNA-Arg(CCU), competitive growth, 37 C, 1 M NaCl
Method in brief: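 Fitness is the natural log of a genotype's generation count divided by that of the wild type. A combinatorial library of tRNA-Arg(CCU) variants sat on a HIS3 centromeric plasmid in BY4742 lacking the chromosomal gene, from two independent transformations. Pools grew 4 generations in SC-HIS at 30 °C, then ~6.5 generations (~26.5 h) in SC-HIS 1M NaCl at 37 °C, with three outputs per input. Generations came from OD-scaled log2 output/input frequency, inverse-variance weighted across replicates, with variants counted by 125 bp paired-end Illumina sequencing.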

Variant | yeast fitness (ln)
GUUCCUUUGGCGUAAUGGUAACGCGUCUCCCUCCUAAGGAGACGAUUGCGGGUUCGAGUCCCGUAAGGAUUG [G6U A43C C46U C66A A70U C71U] | -0.214
GUUCCAUUGGCGUAAUGGUAACGCGUCUCCCUCCUAAGGAGAAGACUGCGGGUUCGAGUCCCGUACGGAAUG [G6A C71U] | -0.23
GUUCCUUUGGCGUAAUGGUAACGCGUCUCCCUCCUAAGGAGACGAUUGCGGGUUCGAGUCCCGUACGGAGUG [G6U A43C C46U A70G C71U] | -0.256
GUUCCAUUGGCGUAAUGGUAACGCGUCUCCCUCCUAAGGAGAAGAUUGCGGGUUCGAGUCCCGUAUGGAAUG [G6A C46U C66U C71U] | -0.0146
GUUCCUUUGGCGUAAUGGUAACGCGUCUCCCUCCUAAGGAGACGAUUGCGGGUUCGAGUCCCGUACGGAACG [G6U A43C C46U] | -0.193
GUUCCUUUGGCGUAAUGGUAACGCGUCUCCCUCCUAAGGAGACGAUUGCGGGUUCGAGUCCCGUAAGGGACG [G6U A43C C46U C66A A69G] | 0.0709
GUUCCAUUGGCGUAAUGGUAACGCGUCUCCCUCCUAAGGAGAAGACUGCGGGUUCGAGUCCCGUAAGGAAUG [G6A C66A C71U] | -0.0747
GUUCCUUUGGCGUAAUGGUAACGCGUCUCCCUCCUAAGGAGACGAUUGCGGGUUCGAGUCCCGUACGGGUCG [G6U A43C C46U A69G A70U] | -0.236
GUUCCUUUGGCGUAAUGGUAACGCGUCUCCCUCCUAAGGAGACGAUUGCGGGUUCGAGUCCCGUACGGGGCG [G6U A43C C46U A69G A70G] | -0.232
GUUCCUUUGGCGUAAUGGUAACGCGUCUCCCUCCUAAGGAGACGAUUGCGGGUUCGAGUCCCGUAUGGGGCG [G6U A43C C46U C66U A69G A70G] | -0.313
GUUCCUUUGGCGUAAUGGUAACGCGUCUCCCUCCUAAGGAGACGAUUGCGGGUUCGAGUCCCGUACGGGAUG [G6U A43C C46U A69G C71U] | -0.234
GUUCCAUUGGCGUAAUGGUAACGCGUCUCCCUCCUAAGGAGAAGAUUGCGGGUUCGAGUCCCGUAUGGGGUG [G6A C46U C66U A69G A70G C71U] | -0.581
GUUCCUUUGGCGUAAUGGUAACGCGUCUCCCUCCUAAGGAGACGACUGCGGGUUCGAGUCCCGUACGGGGCG [G6U A43C A69G A70G] | -0.371
GUUCCUUUGGCGUAAUGGUAACGCGUCUCCCUCCUAAGGAGACGACUGCGGGUUCGAGUCCCGUACGGGUCG [G6U A43C A69G A70U] | -0.371
GUUCCAUUGGCGUAAUGGUAACGCGUCUCCCUCCUAAGGAGAAGAUUGCGGGUUCGAGUCCCGUACGGAAUG [G6A C46U C71U] | -0.359
GUUCCUUUGGCGUAAUGGUAACGCGUCUCCCUCCUAAGGAGACGACUGCGGGUUCGAGUCCCGUACGGAACG [G6U A43C] | -0.132
GUUCCUUUGGCGUAAUGGUAACGCGUCUCCCUCCUAAGGAGACGAUUGCGGGUUCGAGUCCCGUACGGGGUG [G6U A43C C46U A69G A70G C71U] | -0.308
GUUCCAUUGGCGUAAUGGUAACGCGUCUCCCUCCUAAGGAGAAGAUUGCGGGUUCGAGUCCCGUAUGGAGUG [G6A C46U C66U A70G C71U] | -0.229
GUUCCUUUGGCGUAAUGGUAACGCGUCUCCCUCCUAAGGAGACGACUGCGGGUUCGAGUCCCGUACGGGGUG [G6U A43C A69G A70G C71U] | -0.327

Variant | yeast fitness (ln)
GUUCCAUUGGCGUAAUGGUAACGCGUCUCCCUCCUAAGGAGAAGACUGCGGGUUCGAGUCCCGUAUGGGACG [G6A C66U A69G] | -0.0231
GUUCCUUUGGCGUAAUGGUAACGCGUCUCCCUCCUAAGGAGACGAUUGCGGGUUCGAGUCCCGUAAGGGAUG [G6U A43C C46U C66A A69G C71U] | -0.548
GUUCCUUUGGCGUAAUGGUAACGCGUCUCCCUCCUAAGGAGACGAUUGCGGGUUCGAGUCCCGUACGGGACG [G6U A43C C46U A69G] | -0.176
GUUCCAUUGGCGUAAUGGUAACGCGUCUCCCUCCUAAGGAGAAGAUUGCGGGUUCGAGUCCCGUAUGGAUUG [G6A C46U C66U A70U C71U] | -0.423
GUUCCAUUGGCGUAAUGGUAACGCGUCUCCCUCCUAAGGAGAAGACUGCGGGUUCGAGUCCCGUAUGGAGUG [G6A C66U A70G C71U] | -0.358
GUUCCAUUGGCGUAAUGGUAACGCGUCUCCCUCCUAAGGAGAAGACUGCGGGUUCGAGUCCCGUAUGGAUUG [G6A C66U A70U C71U] | -0.462
GUUCCUUUGGCGUAAUGGUAACGCGUCUCCCUCCUAAGGAGACGAUUGCGGGUUCGAGUCCCGUAAGGAUCG [G6U A43C C46U C66A A70U] | -0.113
GUUCCUUUGGCGUAAUGGUAACGCGUCUCCCUCCUAAGGAGACGAUUGCGGGUUCGAGUCCCGUAAGGAGCG [G6U A43C C46U C66A A70G] | -0.0224
GUUCCUUUGGCGUAAUGGUAACGCGUCUCCCUCCUAAGGAGACGAUUGCGGGUUCGAGUCCCGUAAGGAGUG [G6U A43C C46U C66A A70G C71U] | -0.227
GUUCCUUUGGCGUAAUGGUAACGCGUCUCCCUCCUAAGGAGACGACUGCGGGUUCGAGUCCCGUACGGGUUG [G6U A43C A69G A70U C71U] | -0.447
GUUCCUUUGGCGUAAUGGUAACGCGUCUCCCUCCUAAGGAGACGAUUGCGGGUUCGAGUCCCGUAAGGGGCG [G6U A43C C46U C66A A69G A70G] | -0.147
GUUCCUUUGGCGUAAUGGUAACGCGUCUCCCUCCUAAGGAGACGAUUGCGGGUUCGAGUCCCGUAAGGGUCG [G6U A43C C46U C66A A69G A70U] | -0.113
GUUCCAUUGGCGUAAUGGUAACGCGUCUCCCUCCUAAGGAGAAGAUUGCGGGUUCGAGUCCCGUAUGGGAUG [G6A C46U C66U A69G C71U] | -0.0544
GUUCCAUUGGCGUAAUGGUAACGCGUCUCCCUCCUAAGGAGAAGACUGCGGGUUCGAGUCCCGUAAGGGGCG [G6A C66A A69G A70G] | -0.159
GUUCCAUUGGCGUAAUGGUAACGCGUCUCCCUCCUAAGGAGAAGAUUGCGGGUUCGAGUCCCGUAAGGAGUG [G6A C46U C66A A70G C71U] | -0.169
GUUCCUUUGGCGUAAUGGUAACGCGUCUCCCUCCUAAGGAGACGACUGCGGGUUCGAGUCCCGUACGGGACG [G6U A43C A69G] | -0.328
GUUCCAUUGGCGUAAUGGUAACGCGUCUCCCUCCUAAGGAGAAGAUUGCGGGUUCGAGUCCCGUAAGGAUCG [G6A C46U C66A A70U] | -0.0387
GUUCCUUUGGCGUAAUGGUAACGCGUCUCCCUCCUAAGGAGACGAUUGCGGGUUCGAGUCCCGUAUGGGACG [G6U A43C C46U C66U A69G] | -0.261
